INS-1E rescue – INS-1E beta cell protection from cytokine death | INS-1E cytokine-induced death, ATP luminescence, 48 h; normalised: neutral wells 0, positive control 100 | protection from cytokine-induced ATP loss, % at 10 µM | 0.1% of 20,000 active;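 active means mean replicate protection from cytokine-induced ATP loss at least 50% and at least 75% of replicates each reaching 50%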
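assay system = INS-1E rat insulinoma cells | amount = 8000 cells per well | medium = phenol-red-free RPMI with 5% fetal bovine serum | doses = one compound concentration, pin transfer | timing = 48 h cytokine plus compound treatment, 10 min reagent incubation | also added = IL-1β, TNF-α and IFN-γ cytokine mix | signal = CellTiter-Glo luminescence measuring cellular ATP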
T cruzi HTS – inhibitors of intracellular Trypanosoma cruzi | intracellular Trypanosoma cruzi in host cells, plate reader | activity score (inhibition), % at 5.01 µM | 4.9% of 22,000 active; in the data active means activity score above about 55%;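 further: parasites and compound incubated about four days before reading; 0% = median of neutral control wells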
A1 apoptosis 2 – compounds inhibiting A1, read as caspase activation; 24,000 tested, under 10 active; AID 2465; caspase activation, % (test concentration not listed); MEF A1-2A-BIM cells, caspase-Glo luminescence, 3 h; percent of clofoctol response, DMSO zero; in the data active means caspase activation above about 5.9%
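system = A1-2A-BIM-expressing MEF cells | quantity = 2500 MEF cells/well | dosing = 50 nL compound per well, pinned | schedule = overnight cell settling, then 3 h compound exposure, 37 °C | signal = luminescence from DEVD-luciferin Caspase-Glo reagent, 1:1 in 50 mM HEPES, 1 h RT | read-out = Caspase-3/7 activation, seen as rise in luminescence signal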
The depositor's hits bear a star; ? = inconclusive; / = not tested or not shown. This is one part of a sample in which hits are shown more often than they occur.

SMILES | INS-1E rescue | T cruzi HTS | A1 apoptosis 2
Cc1ccc(S(=O)(=O)Nc2ccc3c(c2)C(=O)N([C@@H](C)CO)C[C@H](C)[C@H](CN(C)Cc2ccc(Cl)c(Cl)c2)O3)cc1 | / | 14* | -1
COc1cc(Br)c(/C=N/NC(=O)c2ccccc2O)cc1OC | -41 | -13 | 0
Cc1ccc(S(=O)(=O)N(C)C[C@H]2Oc3c(NC(=O)c4ccc(-c5nccs5)cc4)cccc3C(=O)N([C@@H](C)CO)C[C@H]2C)cc1 | 0 | 26 | /
C[C@H](CO)N1C[C@H](C)[C@@H](CN(C)Cc2ccc(C(F)(F)F)cc2)Oc2c(NC(=O)c3ccncc3)cccc2C1=O | -15 | 83* | 0
COc1ccc(S(=O)(=O)Nc2ccc3c(c2)CC(=O)N([C@@H](C)CO)C[C@@H](C)[C@H](CN(C)Cc2ccc(C(F)(F)F)cc2)O3)cc1 | / | / | -1
Cc1ncc(CO)c(/C=N/NC(=O)c2cccc(C(=O)NO)c2)c1O | -2 | 2 | 0
CC(C)(C)OC(=O)NC1(/C=N/NC(=O)CCCCCCC(=O)Nc2ccccc2O)CCCC1 | 10 | 6 | /
C[C@H]1CN([C@@H](C)CO)C(=O)c2cccc(NC(=O)c3nc4ccccc4s3)c2O[C@H]1CN(C)Cc1ccc2c(c1)OCO2 | -21 | 57* | /
Cc1noc(C)c1NC(=O)Nc1cccc2c1O[C@@H](CN(C)S(C)(=O)=O)[C@@H](C)CN([C@@H](C)CO)C2=O | -59 | 67* | /
COc1ccc(S(=O)(=O)N(C)C[C@@H]2Oc3c(NC(=O)Nc4cccc5ccccc45)cccc3C(=O)N([C@@H](C)CO)C[C@H]2C)cc1 | 81* | 9 | 1
COc1ccc(CN(C)C[C@@H]2Oc3c(NC(=O)CCCCCC(=O)Nc4ccccc4N)cccc3C(=O)N([C@H](C)CO)C[C@H]2C)cc1 | / | / | 1
C[C@H](CO)N1C[C@H](C)[C@H](CN(C)Cc2ccc(Oc3ccccc3)cc2)Oc2c(NC(=O)c3ccc(-c4nccs4)cc3)cccc2C1=O | -70 | 86* | /
C[C@@H]1CN([C@H](C)CO)C(=O)c2cccc(NC(=O)c3nc4ccccc4s3)c2O[C@@H]1CN(C)S(=O)(=O)c1ccc(Cl)cc1 | -19 | 43 | 0
COCCOC(=O)N1C(=O)[C@@]2(c3cc(C#CCC(C(=O)OC)C(=O)OC)ccc31)[C@H](c1ccc(OCCO)cc1)N1[C@H](c3ccccc3)[C@H](c3ccccc3)OC(=O)[C@H]1[C@@H]2C(=O)N1CCN(c2ncccn2)CC1 | / | / | 1
C[C@H](CO)N1C[C@H](C)[C@H](CN(C)S(=O)(=O)c2ccccc2)Oc2ncc(C#Cc3ccc(F)cc3)cc2C1=O | / | 52 | 0
O=C(N/N=C/C1CCCCC1)c1ccccc1O | -20 | -43 | /
C[C@@H]1CN([C@H](C)CO)C(=O)Cc2cc(NC(=O)Nc3ccc(F)cc3)ccc2O[C@H]1CN(C)Cc1ccc(C(F)(F)F)cc1 | -65 | 73* | /
C[C@@H]1CCCCO[C@@H](CN(C)CC2CCCCC2)[C@@H](C)CN([C@H](C)CO)C(=O)c2cc(NC(=O)Nc3cccc4ccccc34)ccc2O1 | -32 | 67* | /
C[C@H]1CN([C@@H](C)CO)C(=O)Cc2cc(NS(=O)(=O)c3ccc(Cl)cc3)ccc2O[C@@H]1CN(C)CC1CCCCC1 | -12 | 53 | 0
COc1ccc(CN(C)C[C@H]2Oc3ccc(NC(=O)Cc4cn(C)c5ccccc45)cc3CC(=O)N([C@H](C)CO)C[C@H]2C)cc1 | -7 | 14 | 1
C[C@@H]1CN([C@@H](C)CO)C(=O)c2cccc(NC(=O)CCCCCC(=O)Nc3ccccc3N)c2O[C@H]1CN(C)CC1CCCCC1 | 16 | 74* | /
O=C(CCCCC(=O)N/N=C/c1ccco1)NO | 14 | -2 | 0
Cn1cc(/C=N\NC(=O)c2ccccc2O)c2ccccc21 | 14 | -22 | /
O=C1O[C@@H](c2ccccc2)[C@@H](c2ccccc2)N2[C@@H](c3ccccc3OCCO)[C@]3(C(=O)Nc4ccc(C#CCCO)cc43)[C@@H](C(=O)NC[C@H](O)c3ccccc3)[C@H]12 | / | / | 0
C[C@@H]1CN([C@@H](C)CO)C(=O)Cc2cc(NC(=O)Nc3cccc4ccccc34)ccc2O[C@@H]1CN(C)Cc1ccc(-c2ccccc2)cc1 | 1 | 50 | /
SMILES | INS-1E rescue | T cruzi HTS | A1 apoptosis 2
C[C@@H]1CN([C@H](C)CO)C(=O)c2cccc(NC(=O)c3cnccn3)c2O[C@H]1CN(C)Cc1ccc(C(F)(F)F)cc1 | -4 | -3 | 0
C[C@H]1CN([C@@H](C)CO)C(=O)Cc2cc(NC(=O)Nc3cccc4ccccc34)ccc2O[C@@H]1CN(C)Cc1ccc(C(=O)Nc2ccccc2N)cc1 | -14 | 38 | -2
C[C@@H]1CN([C@@H](C)CO)C(=O)Cc2cc(NC(=O)C3CC3)ccc2O[C@@H]1CN(C)Cc1ccc(C(=O)Nc2ccccc2N)cc1 | -8 | 58* | /
O=C(N/N=C\c1ccc2ccccc2c1O)c1ccccc1O | -130 | 62* | /
C[C@@H]1CN([C@H](C)CO)C(=O)Cc2cc(NC(=O)Nc3ccc4c(c3)OCO4)ccc2O[C@H]1CN(C)Cc1ccc(Cl)c(Cl)c1 | -13 | 68* | /
NC(=O)COc1ccccc1/C=N/NC(=O)c1ccccc1O | -4 | -34 | -1
Cc1ccccc1/C=N/NC(=O)CCCCC(=O)NO | 67* | 2 | /
C=CCOC(=O)[C@H]1[C@@H]2C(=O)O[C@@H](c3ccccc3)[C@@H](c3ccccc3)N2[C@@H](c2ccc(OCCOC(=O)[C@@H]3C[C@@H]4C(=O)NCC(=O)N4[C@@H]3c3ccc(O)cc3)cc2)[C@]12C(=O)Nc1ccccc12 | / | / | 1
CC(C)NC(=O)Nc1ccc2c(c1)C(=O)N([C@@H](C)CO)C[C@H](C)[C@H](CN(C)Cc1ccc(C(=O)Nc3ccccc3N)cc1)O2 | -12 | ? | /
C[C@H](CO)N1C[C@H](C)[C@H](CN(C)Cc2ccc(-c3ccccc3)cc2)Oc2c(NC(=O)Nc3cccc4ccccc34)cccc2C1=O | / | / | 0
C[C@H](CO)N1C[C@H](C)[C@@H](CN(C)Cc2ccc(Oc3ccccc3)cc2)Oc2c(NC(=O)Nc3ccccc3)cccc2C1=O | -46 | 78* | -1
C[C@H]1CN([C@@H](C)CO)C(=O)Cc2cc(NC(=O)Nc3ccc4c(c3)OCO4)ccc2O[C@@H]1CN(C)Cc1ccc(C(=O)Nc2ccccc2N)cc1 | -10 | 56* | 0
C[C@H]1CN([C@@H](C)CO)C(=O)Cc2cc(NC(=O)Nc3ccccc3)ccc2O[C@@H]1CN(C)Cc1ccc(C(=O)Nc2ccccc2N)cc1 | / | / | -1
COc1ccc(-c2cn(CC(=O)N3CCOCC3)nn2)cc1OC | / | / | 0
C[C@H]1CN([C@@H](C)CO)C(=O)c2cc(NS(=O)(=O)c3ccc(F)cc3)ccc2O[C@H]1CN(C)Cc1ccc(C(F)(F)F)cc1 | / | 55* | /
O=C(NO)c1cccc(C(=O)N/N=C/c2ccccc2[N+](=O)[O-])c1 | -7 | -4 | -5
COc1ccc(S(=O)(=O)Nc2ccc3c(c2)C(=O)N([C@@H](C)CO)C[C@H](C)[C@H](CN(C)Cc2ccc(Oc4ccccc4)cc2)O3)cc1 | -48 | 74* | /
CC(/C=C/C(=O)NO)=C\c1ccccc1OCc1cn(-c2cccc(C(=O)N3CCN(c4ccccc4)CC3)c2)nn1 | / | / | 1
C[C@H](CO)N1C[C@H](C)[C@@H](CN(C)Cc2ccc(C(=O)O)cc2)Oc2c(NC(=O)c3ccncc3)cccc2C1=O | 1 | -18 | 1
C[C@H](CO)N1C[C@H](C)[C@@H](CN(C)C(=O)Nc2ccc(F)cc2)Oc2c(NC(=O)c3nc4ccccc4s3)cccc2C1=O | -2 | -6 | 0
C[C@H](CO)N1C[C@H](C)[C@H](CN(C)Cc2ccc(C(=O)Nc3ccccc3N)cc2)Oc2c(NC(=O)NC3CCCCC3)cccc2C1=O | -9 | 58* | -1
C[C@@H]1CN([C@H](C)CO)C(=O)c2cccc(NC(=O)c3nc4ccccc4s3)c2O[C@H]1CN(C)Cc1ccc2c(c1)OCO2 | -27 | 48 | -2
Cc1cc(C(=O)Nc2cccc3c2O[C@H](CN(C)Cc2ccc(C(F)(F)F)cc2)[C@H](C)CN([C@@H](C)CO)C3=O)n(C)n1 | -3 | -4 | -2

From PubChem
